Measurements: ChEMBL document CHEMBL4017532, “Multifunctional Hybrid Compounds Derived from 2-(2,5-Dioxopyrrolidin-1-yl)-3-methoxypropanamides with Anticonvulsant and Antinociceptive Properties” (J Med Chem, 2017)
The source made the active and inactive calls.

Tests used:
Mus musculus [1] = test: Antiallodynic activity in oxaliplatin-induced Albino Swiss CD-1 mouse model of peripheral neuropathy assessed as elevation in pain sensitivity threshold at 25 mg/kg, ip administered 30 mins prior to oxaliplatin challenge relative to control; assay type: functional
How it was run: (§1)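 Male CD-1 mice, 18–25 g, that had developed oxaliplatin-induced tactile allodynia were dosed ip 30 min before testing. Doses were 25, 50 or 100 mg/kg, or 50, 100 or 150 mg/kg for the reference. Vehicle was 1% aqueous Tween 80. Paw-withdrawal force was measured by von Frey filaments. Data are mean ± SEM, analysed by repeated-measures ANOVA with Dunnett's test against oxaliplatin plus vehicle mice.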

Mus musculus [2] = test: Antinociceptive activity in Albino Swiss CD-1 mouse assessed as inhibition of capsaicin-induced nociception by measuring time spent licking injected paw at 50 mg/kg, ip administered 30 mins mins prior to capsaicin challenge measured for 5 mins relative to control; assay type: functional; settings: Swiss CD-1, ip
How it was run: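 Mice (male CD-1, 18–25 g) were pretreated ip 30 min before intraplantar capsaicin. Doses were 25, 50 or 100 mg/kg, or 100, 150 or 200 mg/kg for the reference. Vehicle was 1% Tween 80 at 10 mL/kg. Duration of nociceptive response was scored over 5 min after injection. Data are mean ± SEM of 8–10 mice, by one-way ANOVA with Dunnett's test against vehicle.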

Mus musculus [3] = test: Anticonvulsant activity in Albino Swiss CD-1 mouse assessed as inhibition of pentylenetetrazole-induced seizures by measuring time to peak effect at 100 mg/kg, ip administered up to 2 hrs prior to PTZ induction measured for 30 mins; assay type: functional
[4] = Neurotoxicity in ip dosed Albino Swiss CD-1 mouse assessed as induction of motor impairment measured up to 60 secs by chimney test; assay type: toxicity, organism-based; settings: in vivo
How it was run: (§2)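 Acute neurological toxicity after ip dosing (1% Tween 80 suspension) was assessed in the mouse chimney test. TD50 with 95% confidence limits was derived by probit analysis. Protective index is TD50 from the chimney test divided by ED50 from the MES, scPTZ or 6 Hz test.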

Rattus norvegicus [5] = species on record: Rattus norvegicus; test: Displacement of [3H]-batrachotoxinin from sodium channel site 2 in rat cerebral cortex at 100 uM after 60 mins by liquid scintillation spectroscopic method
How it was run: (§3)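 Run commercially by an outside contract lab, with the compound tested at 100 μM. The read-out was percent inhibition of binding of the radiolabelled ligand, reported as compound binding.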

Mus musculus [6] = test: Antiallodynic activity in oxaliplatin-induced Albino Swiss CD-1 mouse model of peripheral neuropathy assessed as elevation in pain sensitivity threshold at […], ip administered 30 mins prior to oxaliplatin challenge relative to control; assay type: functional
Mus musculus [7] = test: Antinociceptive activity in Albino Swiss CD-1 mouse assessed as inhibition of formalin-induced inflammatory pain response administered ip 30 mins before formalin injection measured after 15 to 30 mins; assay type: functional; settings: Swiss CD-1, ip
How it was run: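 Male CD-1 mice were given test agents ip 30 min before subcutaneous intraplantar formalin. Doses were 12.5, 25 or 50 mg/kg, or 100, 150 or 200 mg/kg for the reference. Vehicle was 1% Tween 80 at 10 mL/kg. Paw licking time was recorded in phase I (0–5 min) and phase II (15–30 min). Data are mean ± SEM of 8–10 mice, by Dunnett's test. ED50 was obtained by log-probit analysis with 95% confidence limits.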

Mus musculus [8] = test: Anticonvulsant activity in ip dosed Albino Swiss CD-1 mouse assessed as protection against maximal electroshock-induced seizures pretreated up to 2 hrs followed by 50 Hz current induction for […] measured at time to peak effect; assay type: functional; settings: Swiss CD-1, ip
Mus musculus [9] = test: Antiallodynic activity in oxaliplatin-induced Albino Swiss CD-1 mouse model of peripheral neuropathy assessed as elevation in pain sensitivity threshold administered ip 30 mins prior to oxaliplatin challenge; assay type: functional, organism-based; how it was run: as §1
Mus musculus [10] = test: Analgesic activity in Albino Swiss CD-1 mouse assessed as increase in pain response latency administered at 150 mg/kg, ip treated up to 90 mins prior to tet by hot plate assay; assay type: functional, organism-based
How it was run: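 Male CD-1 mice, 18–25 g, 6–12 per group, given test agents as 1% aqueous Tween 80 suspension ip. Doses were 50, 100 or 150 mg/kg, with morphine hydrochloride at 4 mg/kg as reference. Mice were placed on the hot plate 15, 30, 45, 60 and 90 min after dosing, and latency to pain reaction was recorded.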

[11] = target: GABA-A receptor; alpha-1/beta-2/gamma-2 (Homo sapiens) (UniProt P14867+P47870+P18507); test: Displacement of [3H]muscimol from human GABAalpha1beta2gamma2 receptor expressed in CHO cells at 100 uM after 30 mins by liquid scintillation counting; assay type: cell-based
How it was run: (§4)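 Radioligand binding was run as a contract service. Percent inhibition of specific labelled-ligand binding was measured at 100 μM test compound, or 200 μM for hERG.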

Rattus norvegicus [12] = species on record: Rattus norvegicus; test: Displacement of [3H]nitrendipine from L-type calcium channel dihydropyridine binding site in rat cerebral cortex at 100 uM by liquid scintillation spectrometry; how it was run: as §4
Mus musculus [13] = test: Anticonvulsant activity in Albino Swiss CD-1 mouse assessed as inhibition of pentylenetetrazole-induced seizures at 100 mg/kg, ip administered up to 0.5 hrs prior to PTZ induction measured after 30 mins relative to control; assay type: functional; parameters: scale not given: the % may be the effect or the level left
Mus musculus [14] = test: Antiallodynic activity in oxaliplatin-induced Albino Swiss CD-1 mouse model of peripheral neuropathy assessed as elevation in pain sensitivity threshold at 50 mg/kg, ip administered 30 mins prior to oxaliplatin challenge relative to control; assay type: functional; how it was run: as §1
Cytochrome P450 3A4 = Cytochrome P450 3A4 (Homo sapiens, UniProt P08684); test: Inhibition of human CYP3A4 assessed as reduction in luciferin-PPXE conversion to D-luciferin at 12.5 to 25 uM by luminescence assay; assay type: ADME
How it was run: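 P450-Glo luminescence assays used recombinant human CYP3A4 or CYP2D6 with conversion of luciferin-PPXE to D-luciferin. Ketoconazole (CYP3A4) and quinidine (CYP2D6) served as reference inhibitors.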

[15] = target: Voltage-gated inwardly rectifying potassium channel KCNH2 (Homo sapiens, UniProt Q12809); test: Displacement of [3H]astemizole from human hERG expressed in HEK293 cell membrane at 200 uM after 90 mins by liquid scintillation counting; assay type: cell membranes; settings: hek293, 1.5 h; how it was run: as §4
Mus musculus [16] = test: Toxicity in Albino Swiss CD-1 mouse assessed as motor coordination impairment at 50 to 150 mg/kg, ip by rotarod test; assay type: organism-based; settings: in vivo
Rattus norvegicus [17] = species on record: Rattus norvegicus; test: Displacement of [3H]GABA from GABA transporter in rat cerebral cortex at 100 uM by liquid scintillation spectrometry; how it was run: as §4
Mus musculus [18] = test: Toxicity in Albino Swiss CD-1 mouse assessed as effect on spontaneous locomotar activity at 25 to 150 mg/kg, ip treated 30 mins prior to test; assay type: organism-based; settings: in vivo, 0.5 h
How it was run: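 Male CD-1 mice were dosed ip at 25, 50, 100 or 150 mg/kg 30 min before testing and then placed singly in activity cages. Light-beam crossings were counted over 30 min in 10 min intervals.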

Rattus norvegicus [19] = species on record: Rattus norvegicus; test: Displacement of omega[125I]conotoxin from N-type calcium channel in rat cerebral cortex at 100 uM by scintillation spectrophotometry; how it was run: as §3
Mus musculus [20] = test: Protection index, ratio of TD50 for neurotoxicity in ip dosed Albino Swiss CD-1 mouse to ED50 for ip dosed pentylenetetrazole induced seizure Albino Swiss CD-1 mouse model; how it was run: as §2

Chain of Cytochrome P450 3A4 (P08684 whole entry): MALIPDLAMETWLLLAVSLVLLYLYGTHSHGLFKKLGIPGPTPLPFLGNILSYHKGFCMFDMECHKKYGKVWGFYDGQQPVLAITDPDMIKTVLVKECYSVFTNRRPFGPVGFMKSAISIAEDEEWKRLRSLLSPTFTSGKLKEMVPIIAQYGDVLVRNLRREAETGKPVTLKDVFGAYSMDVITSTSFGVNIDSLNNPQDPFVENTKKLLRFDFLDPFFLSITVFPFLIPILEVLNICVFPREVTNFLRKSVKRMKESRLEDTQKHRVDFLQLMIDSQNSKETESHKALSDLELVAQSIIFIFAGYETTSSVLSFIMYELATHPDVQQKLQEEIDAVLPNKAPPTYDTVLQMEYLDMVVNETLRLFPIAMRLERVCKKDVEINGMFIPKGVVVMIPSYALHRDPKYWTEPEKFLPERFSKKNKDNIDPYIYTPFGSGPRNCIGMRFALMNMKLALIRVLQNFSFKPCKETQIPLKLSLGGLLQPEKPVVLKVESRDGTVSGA
Chain of Voltage-gated inwardly rectifying potassium channel KCNH2 (Q12809 whole entry): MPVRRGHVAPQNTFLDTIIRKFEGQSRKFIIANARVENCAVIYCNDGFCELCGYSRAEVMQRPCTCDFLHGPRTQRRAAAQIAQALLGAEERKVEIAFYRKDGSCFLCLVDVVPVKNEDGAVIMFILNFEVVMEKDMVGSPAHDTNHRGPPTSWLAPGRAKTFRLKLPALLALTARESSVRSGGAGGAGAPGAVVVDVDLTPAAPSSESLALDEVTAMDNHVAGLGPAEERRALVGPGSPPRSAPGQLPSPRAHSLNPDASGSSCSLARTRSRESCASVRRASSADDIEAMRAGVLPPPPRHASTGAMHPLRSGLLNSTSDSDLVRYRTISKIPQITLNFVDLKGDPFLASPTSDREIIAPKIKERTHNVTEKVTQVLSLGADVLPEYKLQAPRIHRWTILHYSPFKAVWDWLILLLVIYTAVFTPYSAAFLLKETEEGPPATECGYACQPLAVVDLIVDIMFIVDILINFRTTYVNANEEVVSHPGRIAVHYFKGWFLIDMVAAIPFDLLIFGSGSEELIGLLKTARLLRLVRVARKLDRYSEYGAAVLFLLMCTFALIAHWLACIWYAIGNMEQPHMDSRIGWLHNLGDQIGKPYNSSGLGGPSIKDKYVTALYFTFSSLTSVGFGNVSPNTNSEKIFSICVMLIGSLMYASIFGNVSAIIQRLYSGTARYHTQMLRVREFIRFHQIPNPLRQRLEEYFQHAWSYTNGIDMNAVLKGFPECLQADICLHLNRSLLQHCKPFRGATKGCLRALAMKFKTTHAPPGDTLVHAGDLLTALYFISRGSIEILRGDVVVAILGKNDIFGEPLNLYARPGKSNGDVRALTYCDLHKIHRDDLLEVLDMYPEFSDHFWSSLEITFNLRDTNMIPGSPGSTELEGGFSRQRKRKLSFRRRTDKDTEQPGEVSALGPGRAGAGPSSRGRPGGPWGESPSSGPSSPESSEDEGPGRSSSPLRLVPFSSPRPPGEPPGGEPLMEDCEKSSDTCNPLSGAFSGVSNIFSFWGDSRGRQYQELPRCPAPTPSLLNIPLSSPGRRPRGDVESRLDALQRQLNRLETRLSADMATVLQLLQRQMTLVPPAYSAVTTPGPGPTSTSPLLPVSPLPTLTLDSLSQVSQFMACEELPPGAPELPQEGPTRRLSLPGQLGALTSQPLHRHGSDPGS

In the case of `COCC(C(=O)N1CCN(c2ccc(C(F)(F)F)cc2)CC1)N1C(=O)CCC1=O` (stereo unspecified), the Activity (Mus musculus [1]) is reported as 112.6%, the inhibition in vivo at 50 mg/kg (Mus musculus [2]) is reported as 32.7% and the Time (Mus musculus [3]) is reported as 0.5 h. For the same molecule, the TD50 at 1 min [4] was 156 to 199 mg/kg, the inhibition (Rattus norvegicus [5]) was “inactive” and the Activity (Mus musculus [6]) was 122%. The ED50 (Mus musculus [7]) was 5.1 mg/kg, the ED50 (Mus musculus [8]) was 79.5 to 83.3 mg/kg and the Activity (Mus musculus [9]) was “Dose-dependent effect”. For the same molecule, the Activity (Mus musculus [10]) was “inactive”, the inhibition [11] was “inactive” and the inhibition (Rattus norvegicus [12]) was “inactive”. For the same molecule, the Activity (Mus musculus [13]) was 75%, the Activity (Mus musculus [14]) was 121% and the “inhibition (INH)” value (Cytochrome P450 3A4) was “Not Active”. The “inhibition (INH)” value [15] was “Not Active”, the Activity (Mus musculus [16]) was “Non-Toxic” and the inhibition (Rattus norvegicus [17]) was “inactive”. For the same molecule, the Activity (Mus musculus [18]) was “Non-Toxic”, the inhibition (Rattus norvegicus [19]) was “inactive” and the “Ratio TD50/ED50” value (Mus musculus [20]) was 1.6.
